The term IC50 denotes the concentration that gives 50% inhibition.

For the first assay, the target named is T1, Squalene synthase (Rattus norvegicus, UniProt Q02769).
T1 sequence (Q02769 whole entry): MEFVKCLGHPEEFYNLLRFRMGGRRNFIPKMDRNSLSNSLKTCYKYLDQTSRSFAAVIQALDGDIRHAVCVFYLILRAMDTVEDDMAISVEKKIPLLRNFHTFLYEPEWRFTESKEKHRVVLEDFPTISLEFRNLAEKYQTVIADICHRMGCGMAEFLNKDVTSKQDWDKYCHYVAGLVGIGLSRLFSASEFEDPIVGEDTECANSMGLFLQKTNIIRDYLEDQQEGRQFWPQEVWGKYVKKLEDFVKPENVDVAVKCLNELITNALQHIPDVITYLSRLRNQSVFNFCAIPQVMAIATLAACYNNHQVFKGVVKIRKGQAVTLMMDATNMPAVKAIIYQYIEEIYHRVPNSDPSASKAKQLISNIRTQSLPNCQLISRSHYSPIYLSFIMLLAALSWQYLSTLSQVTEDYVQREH
Description: Inhibitory activity against squalene synthetase in rat liver microsomes. More on the design: species or system Microsome. In a few lines: (§1)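 Rat liver microsomes (about 1 mg/mL protein) were prepared in pH 7.4 phosphate buffer with EDTA and stored at -80 °C. Samples were preincubated at 37 °C under nitrogen for 5 min. Final NADPH was 1.2 mM and MgCl2 5 mM. Tritiated farnesyl pyrophosphate started a 10-min reaction at 37 °C under nitrogen. Products were counted by liquid scintillation. Reactions ran in duplicate at several concentrations across at least four independent assays. IC50 was derived by linear regression of the pooled data.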
(In general: Microsomes from liver hold many membrane-bound enzymes, among them those of drug oxidation.)
`CC(C)CCCC(C)CCCC(C)CCNCc1cccnc1` (stereo not given) registered an IC50 of 7 µM.

Consider `CC(C)=CCC/C(C)=C/CC/C(C)=C/CNCC(C)CC/C=C(\C)CCC=C(C)C` (stereo not given), for which the IC50 came to 1 µM.

For the compound `CC(C)=CCC/C(C)=C/CC/C(C)=C/CNCc1cccnc1`, it took 0.05 µM to reach half-maximal inhibition (IC50).

Turning to `CC(C)=CCC/C(C)=C/CNCc1cccnc1`, the IC50 amounted to 23 µM.

In the case of `CC(C)=CCC/C(C)=C/CC/C(C)=C/CNCc1ccccc1`, the midpoint of inhibition, the IC50, lay at 0.1 µM.

In turn, `CC(C)=CCC/C(C)=C/CC/C(C)=C/CNCc1ccncc1` came in with a half-inhibitory concentration (IC50) of 0.1 µM.

`CCN(C/C=C(\C)CC/C=C(\C)CCC=C(C)C)Cc1cccnc1`: the IC50 stood at 4.9 µM.

On to `CCN(C/C=C(\C)CC/C=C(\C)CCC=C(C)C)C/C=C(\C)CC/C=C(\C)CCC=C(C)C`, for which the IC50 turned out to be 182 µM.

With `CC(C)=CCC/C(C)=C/CC/C(C)=C/COCc1cccnc1`, the IC50 worked out at 33 µM.

`CCNC/C=C(\C)CC/C=C(\C)CCC=C(C)C` gave an IC50 of 0.6 µM.

`CC(C)=CCC/C(C)=C/CC/C(C)=C/COC/C=C(\C)CC/C=C(\C)CCC=C(C)C` had an IC50 of 828 µM.

With `CC(C)=CCC/C(C)=C/CCC(C)CNCc1cccnc1` (stereo not given), it took 23 µM to reach half-maximal inhibition (IC50).

`CC(C)=CCC/C(C)=C/CC/C(C)=C/CNC/C=C(\C)CC/C=C(\C)CCC=C(C)C` returned an IC50 of 48 µM.

A further assay has as its target T1, Squalene synthase. Nature of the assay: Tested for inhibitory activity against squalene synthetase in the presence of inorganic pyrophosphate (PPi). In a few lines: as §1
In the case of `CC(C)=CCC/C(C)=C/CC/C(C)=C/CNCc1cccnc1`, the IC50 was 0.004 µM.

On to `CC(C)=CCC/C(C)=C/CC/C(C)=C/CNCc1ccccc1`, for which the IC50 is 0.01 µM.

The record behind these values is ChEMBL document CHEMBL1126696, “N-(arylalkyl)farnesylamines: new potent squalene synthetase inhibitors” (J Med Chem, 1993).
